From ChEMBL document CHEMBL2040780, “Antiarrhythmic properties of phenylpiperazine derivatives of phenytoin with α₁-adrenoceptor affinities” (Bioorg Med Chem, 2012)
The source made the active and inactive calls.

Legend:
[1] = tested on: Rattus norvegicus; assay: Cardiotoxicity in Wistar rat assessed as effect on Q-T interval at 10 mg/kg, iv after 15 mins; type: toxicity, organism-based; parameters: dose 10 mg/kg, route intravenous; settings: in vivo, 0.25 h
Summary of the method: (§1)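 Male Wistar rats (180–250 g), anaesthetised with thiopental 60 mg/kg ip. Standard lead II ECG recorded at 50 mm/s just before dosing and at 1, 5 and 15 min after. Heart rate and P–Q, Q–T and QRS intervals were read. n=6 per group, mean ± SEM, one-way ANOVA.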

[2] = tested on: Rattus norvegicus; assay: Antiarrhythmic activity in Wistar rat assessed as effect on heart beat at 10 mg/kg, iv after 5 mins; type: functional; summary of the method: as §1
[3] = tested on: Rattus norvegicus; assay: Cardiotoxicity in Wistar rat assessed as effect on QRS interval at 10 mg/kg, iv after 15 mins; type: toxicity, organism-based; parameters: dose 10 mg/kg, route intravenous; settings: in vivo, 0.25 h; summary of the method: as §1
[4] = tested on: Rattus norvegicus; assay: Hypotensive activity in normotensive Wistar rat assessed as decrease in systolic blood pressure at 2.5 to 10 mg/kg, iv after 1 min measured up to 60 mins; type: organism-based, Artery; parameters: dose 2.5-10 mg/kg, route intravenous; settings: in vivo
Summary of the method: (§2)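 Right carotid artery cannulated with heparin-saline-filled tubing for blood pressure recording. After 5 min stabilisation, compound injected iv into the caudal vein (2.5–10 mg/kg, 1 ml/kg). Systolic and diastolic pressure followed for 60 min. n=6 per group, mean ± SEM, one-way ANOVA.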

[5] = tested on: Rattus norvegicus; assay: Antiarrhythmic activity in iv dosed barium chloride-induced Wistar rat arrhythmia model assessed as protection against mortality administered 15 mins prior to barium chloride-challenge; type: functional; settings: Heart
Summary of the method: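 Male Wistar rats (180–250 g), groups of 6. Activity criterion: gradual disappearance of arrhythmia and restoration of sinus rhythm; protection against heart disturbances and death scored.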

[6] = tested on: Rattus norvegicus; assay: Cardiotoxicity in Wistar rat assessed as effect on P-Q interval at 10 mg/kg, iv after 15 mins; type: toxicity, organism-based; parameters: dose 10 mg/kg, route intravenous; settings: in vivo, 0.25 h; summary of the method: as §1
[7] = tested on: Rattus norvegicus; assay: Cardiotoxicity in Wistar rat assessed as effect on QRS interval at 10 mg/kg, iv after 5 mins; type: toxicity, organism-based; parameters: dose 10 mg/kg, route intravenous; settings: in vivo; summary of the method: as §1
[8] = tested on: Rattus norvegicus; assay: Antiarrhythmic activity in Wistar rat assessed as protection against adrenaline-induced extrasystoles at 2.5 to 10 mg/kg, iv administered 15 mins prior to adrenaline-challenge; type: functional, organism-based; settings: Heart
Summary of the method: (§3)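 Szekeres model in male Wistar rats anaesthetised with thiopental (60 mg/kg ip). Test compound given iv in water (2.5–10 mg/kg) 15 min before adrenaline 20 µg/kg iv. Scored for extrasystoles, bigeminy and mortality; activity means no premature beats and inhibited arrhythmia versus controls.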

[9] = tested on: Rattus norvegicus; assay: Cardiotoxicity in Wistar rat assessed as effect on P-Q interval at 10 mg/kg, iv after 1 min; type: toxicity, organism-based; parameters: dose 10 mg/kg, route intravenous; settings: in vivo; summary of the method: as §1
[10] = tested on: Rattus norvegicus; assay: Antiarrhythmic activity in Wistar rat assessed as effect on heart beat at 10 mg/kg, iv after 15 mins; type: functional; summary of the method: as §1
[11] = tested on: Rattus norvegicus; assay: Cardiotoxicity in Wistar rat assessed as effect on P-Q interval at 10 mg/kg, iv after 5 mins; type: toxicity, organism-based; parameters: dose 10 mg/kg, route intravenous; settings: in vivo; summary of the method: as §1
[12] = tested on: Rattus norvegicus; assay: Cardiotoxicity in Wistar rat assessed as effect on QRS interval at 10 mg/kg, iv after 1 min; type: toxicity, organism-based; parameters: dose 10 mg/kg, route intravenous; settings: in vivo; summary of the method: as §1
[13] = tested on: Rattus norvegicus; assay: Antiarrhythmic activity in dosed Wistar rat assessed as protection against barium chloride-induced fibrillation administered 15 mins prior to barium chloride-challenge; type: functional; settings: Heart
Summary of the method: (§4)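 Szekeres model in male Wistar rats. Activity is gradual disappearance of arrhythmia with restored sinus rhythm; protection against disturbances and death scored. Groups of 6 animals.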

[14] = tested on: Rattus norvegicus; assay: Antiarrhythmic activity in iv dosed Wistar rat assessed as protection against adrenaline-induced arrhythmia administered 15 mins prior to adrenaline-challenge; type: functional; settings: Heart; summary of the method: as §3
[15] = tested on: Rattus norvegicus; assay: Cardiotoxicity in Wistar rat assessed as effect on Q-T interval at 10 mg/kg, iv after 1 min; type: toxicity, organism-based; parameters: dose 10 mg/kg, route intravenous; settings: in vivo; summary of the method: as §1
[16] = tested on: Rattus norvegicus; assay: Hypotensive activity in normotensive Wistar rat assessed as decrease in diastolic blood pressure at 2.5 to 10 mg/kg, iv after 1 min measured up to 60 mins; type: organism-based, Artery; parameters: dose 2.5-10 mg/kg, route intravenous; settings: in vivo; summary of the method: as §2
[17] = tested on: Rattus norvegicus; assay: Antiarrhythmic activity in Wistar rat assessed as effect on heart beat at 10 mg/kg, iv after 1 min; type: functional; summary of the method: as §1
[18] = tested on: Rattus norvegicus; assay: Hypotensive activity in normotensive Wistar rat assessed as decrease in diastolic blood pressure at 2.5 to 10 mg/kg, iv at 1 min; type: organism-based, Artery; parameters: dose 2.5-10 mg/kg, route intravenous; settings: in vivo; summary of the method: as §2
[19] = tested on: Rattus norvegicus; assay: Hypotensive activity in normotensive Wistar rat assessed as decrease in systolic blood pressure at 2.5 to 10 mg/kg, iv at 1 min; type: organism-based, Artery; parameters: dose 2.5-10 mg/kg, route intravenous; settings: in vivo; summary of the method: as §2
[20] = tested on: Rattus norvegicus; assay: Antiarrhythmic activity in iv dosed Wistar rat assessed as protection against barium chloride-induced extrasystoles administered 15 mins prior to barium chloride-challenge; type: functional; settings: Heart; summary of the method: as §4
[21] = tested on: Rattus norvegicus; assay: Cardiotoxicity in Wistar rat assessed as effect on Q-T interval at 10 mg/kg, iv after 5 mins; type: toxicity, organism-based; parameters: dose 10 mg/kg, route intravenous; settings: in vivo; summary of the method: as §1
[22] = tested on: Rattus norvegicus; assay: Antiarrhythmic activity in Wistar rat assessed as protection against adrenaline-induced bigeminy at 2.5 to 10 mg/kg, iv administered 15 mins prior to adrenaline-challenge; type: functional, organism-based; settings: Heart; summary of the method: as §3
[23] = tested on: Rattus norvegicus; assay: Antiarrhythmic activity in barium chloride-induced Wistar rat arrhythmia model assessed as protection against mortality at 2.5 to 10 mg/kg, iv administered 15 mins prior to barium chloride-challenge; type: functional, organism-based; settings: Heart; summary of the method: as §4
[24] = biological target: T1, Adrenergic receptor alpha-1 (Rattus norvegicus, UniProt P15823+P23944+P43140); assay: Displacement of [3H]prazosin from alpha1 adrenoceptor in rat cerebral cortex after 30 mins by microbeta scintillation counting; type: tissue-based
T1 sequence (P15823 whole entry): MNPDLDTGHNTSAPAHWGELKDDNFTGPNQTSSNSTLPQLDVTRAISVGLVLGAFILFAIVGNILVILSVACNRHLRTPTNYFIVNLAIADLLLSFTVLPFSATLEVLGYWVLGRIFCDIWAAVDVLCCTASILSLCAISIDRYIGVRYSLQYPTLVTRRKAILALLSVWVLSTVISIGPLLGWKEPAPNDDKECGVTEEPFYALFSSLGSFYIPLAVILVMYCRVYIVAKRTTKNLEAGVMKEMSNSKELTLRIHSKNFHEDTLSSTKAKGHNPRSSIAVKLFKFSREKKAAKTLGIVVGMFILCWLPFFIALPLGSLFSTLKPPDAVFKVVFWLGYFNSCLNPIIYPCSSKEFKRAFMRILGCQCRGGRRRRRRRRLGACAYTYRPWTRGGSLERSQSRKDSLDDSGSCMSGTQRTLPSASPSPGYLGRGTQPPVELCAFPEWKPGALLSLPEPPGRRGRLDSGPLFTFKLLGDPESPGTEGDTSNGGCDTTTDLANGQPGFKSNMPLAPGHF
T1 sequence (P23944 whole entry): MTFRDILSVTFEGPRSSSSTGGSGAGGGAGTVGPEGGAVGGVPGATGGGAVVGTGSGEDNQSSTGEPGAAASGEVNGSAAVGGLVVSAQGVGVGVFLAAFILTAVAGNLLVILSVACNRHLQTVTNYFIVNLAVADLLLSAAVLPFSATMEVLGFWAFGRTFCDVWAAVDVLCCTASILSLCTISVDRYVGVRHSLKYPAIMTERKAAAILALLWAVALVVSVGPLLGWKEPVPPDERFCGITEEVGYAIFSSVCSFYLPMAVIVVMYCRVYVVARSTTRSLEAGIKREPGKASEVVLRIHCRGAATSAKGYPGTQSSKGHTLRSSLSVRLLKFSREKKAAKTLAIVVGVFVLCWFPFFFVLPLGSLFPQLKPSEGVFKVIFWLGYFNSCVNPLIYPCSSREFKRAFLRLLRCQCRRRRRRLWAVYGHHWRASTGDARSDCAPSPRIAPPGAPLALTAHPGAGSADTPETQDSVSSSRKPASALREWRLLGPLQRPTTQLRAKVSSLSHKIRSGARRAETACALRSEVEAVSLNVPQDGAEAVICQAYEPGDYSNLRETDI
T1 sequence (P43140 whole entry): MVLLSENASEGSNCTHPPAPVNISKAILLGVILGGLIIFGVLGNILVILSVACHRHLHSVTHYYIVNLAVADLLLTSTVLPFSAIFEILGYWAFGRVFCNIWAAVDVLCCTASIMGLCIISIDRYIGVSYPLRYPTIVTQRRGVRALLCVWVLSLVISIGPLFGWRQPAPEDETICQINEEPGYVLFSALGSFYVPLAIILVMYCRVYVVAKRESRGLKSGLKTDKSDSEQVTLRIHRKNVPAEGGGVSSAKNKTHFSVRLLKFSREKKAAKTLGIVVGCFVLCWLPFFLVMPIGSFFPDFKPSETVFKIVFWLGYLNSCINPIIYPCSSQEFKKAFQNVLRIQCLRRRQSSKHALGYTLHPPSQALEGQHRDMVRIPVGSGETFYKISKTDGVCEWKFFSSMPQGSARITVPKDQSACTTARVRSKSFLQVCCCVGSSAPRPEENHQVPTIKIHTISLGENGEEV
Summary of the method: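 Rat cerebral cortex homogenised in ice-cold 50 mM Tris-HCl (pH 7.6 at 25 °C), washed twice at 20000×g and resuspended at 10 mg wet weight/ml. Incubated with [3H]prazosin (19.5 Ci/mmol) and test compound for 30 min at 25 °C. Nonspecific binding defined with 10 µM phentolamine. GF/B filtration, scintillation counting, three-parameter logistic competition fit.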

| Compound | Activity [1] | Activity [2] | Activity [3] | Activity [4] | Activity [5] | Activity [6] | Activity [7] | Activity [8] | Activity [9] | Activity [10] | Activity [11] | Activity [12] | ED50 [14] | Activity [15] | Activity [16] | Activity [17] | Activity [18] | Activity [19] | Activity [21] | Activity [22] | other results |
| --- | --- | --- | --- | --- | --- | --- | --- | --- | --- | --- | --- | --- | --- | --- | --- | --- | --- | --- | --- | --- | --- |
| CCOc1ccccc1N1CCN(CC(O)CN2C(=O)N(C)C(=O)C2(c2ccccc2)c2ccccc2)CC1.Cl (racemic) | 118 ms | 241 min⁻¹ | 17 ms | Toxic | inactive | 79 ms | 16 ms | Active | 75 ms | 242 min⁻¹ | 79 ms | 18 ms | 0.33 mg/kg | 109 ms | Toxic | 246 min⁻¹ | Toxic | Toxic | 114 ms | Active | Activity [13]: inactive; Activity [20]: inactive |
| CCOC(=O)C(C)N1C(=O)N(CC(O)CN2CCN(c3ccccc3OC)CC2)C(c2ccccc2)(c2ccccc2)C1=O.Cl (racemic) | – | – | – | – | – | – | – | Active | – | – | – | – | 0.41 mg/kg | – | – | – | – | – | – | Active | Activity [23]: Active |
| COC(=O)CN1C(=O)N(CCCCN2CCN(c3ccccc3OC)CC2)C(c2ccccc2)(c2ccccc2)C1=O.Cl | 75.6 ms | 354.3 min⁻¹ | 19.5 ms | Non-toxic | – | 62.8 ms | 19.3 ms | Active | 62.6 ms | 357.8 min⁻¹ | 63.3 ms | 19.6 ms | 1.8 mg/kg | 74.6 ms | Non-toxic | 355.8 min⁻¹ | Toxic | Toxic | 73.3 ms | Active | Ki [24]: 25 nM; pKi [24]: 7.6; Activity [23]: Active |
| COC(=O)CN1C(=O)N(CC(O)CN2CCN(c3ccccc3OC)CC2)C(c2ccccc2)(c2ccccc2)C1=O.Cl (racemic) | 74 ms | 262 min⁻¹ | 17 ms | Non-toxic | inactive | 63 ms | 18 ms | Active | 64 ms | 261 min⁻¹ | 63 ms | 20 ms | 0.69 mg/kg | 98 ms | Non-toxic | 268 min⁻¹ | Toxic | Toxic | 76 ms | Active | Activity [13]: inactive; Activity [20]: inactive |
| COC(=O)C(C)N1C(=O)N(CC(O)CN2CCN(c3ccccc3OC)CC2)C(c2ccccc2)(c2ccccc2)C1=O.Cl (racemic) | 82 ms | 363 min⁻¹ | 16 ms | Non-toxic | inactive | 57 ms | 15 ms | Active | 57 ms | 362 min⁻¹ | 55 ms | 16 ms | 0.36 mg/kg | 82 ms | Non-toxic | 350 min⁻¹ | Toxic | Toxic | 81 ms | Active | Activity [13]: inactive; Activity [20]: inactive |
